Laboratory results taken from ChEMBL document CHEMBL1148741, “Synthesis and SAR investigations for novel melanin-concentrating hormone 1 receptor (MCH1) antagonists part 2: A hybrid strategy combining key fragments of HTS hits” (J Med Chem, 2007).
Calls of active or inactive are those of the source. The calls are words filed in the database; no cut-off is given here.

Assays:
[1] = biological target: T1, Melanin-concentrating hormone receptor 1 (Rattus norvegicus, UniProt P97639); assay: Displacement of [3H]T-226296 from rat recombinant MCH1 receptor
T1 sequence (P97639 whole entry): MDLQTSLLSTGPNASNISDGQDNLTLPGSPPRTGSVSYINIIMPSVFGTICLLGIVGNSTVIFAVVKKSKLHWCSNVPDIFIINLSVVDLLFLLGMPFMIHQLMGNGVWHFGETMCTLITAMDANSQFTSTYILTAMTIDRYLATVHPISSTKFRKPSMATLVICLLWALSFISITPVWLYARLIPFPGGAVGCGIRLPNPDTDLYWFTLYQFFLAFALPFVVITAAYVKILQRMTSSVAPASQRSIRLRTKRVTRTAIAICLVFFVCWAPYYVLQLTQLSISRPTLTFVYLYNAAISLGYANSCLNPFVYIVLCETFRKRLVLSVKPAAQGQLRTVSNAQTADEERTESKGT

[2] = biological target: T1, Melanin-concentrating hormone receptor 1; assay: Antagonist activity at rat MCH1 receptor expressed in HEK293 cells by FLIPR calcium mobility assay; format: functional, cell-based
D(2) dopamine receptor = D(2) dopamine receptor (Homo sapiens, UniProt P14416); assay: Displacement of [3H]spiperone from human recombinant dopamine D2 receptor
D(2) dopamine receptor, sequence (P14416 whole entry): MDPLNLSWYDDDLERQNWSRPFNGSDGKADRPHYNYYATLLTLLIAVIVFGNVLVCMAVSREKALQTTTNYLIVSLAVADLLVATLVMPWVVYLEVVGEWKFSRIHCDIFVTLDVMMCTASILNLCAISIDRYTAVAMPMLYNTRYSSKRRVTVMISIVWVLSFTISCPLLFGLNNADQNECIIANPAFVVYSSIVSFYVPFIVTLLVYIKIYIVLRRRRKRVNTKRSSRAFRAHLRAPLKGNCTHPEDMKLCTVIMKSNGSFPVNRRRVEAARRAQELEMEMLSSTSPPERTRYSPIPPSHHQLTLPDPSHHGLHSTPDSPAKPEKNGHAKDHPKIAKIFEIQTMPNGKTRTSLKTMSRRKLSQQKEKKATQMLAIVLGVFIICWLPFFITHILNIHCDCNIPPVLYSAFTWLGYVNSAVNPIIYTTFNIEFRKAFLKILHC

[3] = biological target: T2, Alpha-1A adrenergic receptor (Homo sapiens, UniProt P35348); assay: Displacement of [125I]HEAT from human recombinant adrenergic alpha-1A receptor
T2 sequence (P35348 whole entry): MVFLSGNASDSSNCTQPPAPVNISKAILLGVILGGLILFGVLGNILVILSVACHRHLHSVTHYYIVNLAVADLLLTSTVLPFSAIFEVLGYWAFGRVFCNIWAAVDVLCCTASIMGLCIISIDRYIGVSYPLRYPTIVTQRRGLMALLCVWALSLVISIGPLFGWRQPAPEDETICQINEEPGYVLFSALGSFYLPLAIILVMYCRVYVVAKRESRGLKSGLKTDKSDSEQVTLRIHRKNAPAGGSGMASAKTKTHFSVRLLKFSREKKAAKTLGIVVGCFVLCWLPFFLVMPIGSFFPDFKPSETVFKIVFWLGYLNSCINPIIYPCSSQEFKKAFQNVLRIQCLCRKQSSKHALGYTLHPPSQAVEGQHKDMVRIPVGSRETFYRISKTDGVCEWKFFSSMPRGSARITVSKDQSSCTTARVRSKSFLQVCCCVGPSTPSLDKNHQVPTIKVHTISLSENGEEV

[4] = Blood clearance in rat at 2 mg/kg, po and 1 mg/kg iv; format: ADME, organism-based; conditions: whole blood
[5] = Half life in rat at 2 mg/kg, po and 1 mg/kg iv; format: ADME, organism-based; conditions: in vivo
Rattus norvegicus [6] = assay: Inhibition of MCH-stimulated water intake in rat at 10 mg/kg, po; format: functional, organism-based; set-up: dose 10 mg/kg
[7] = Bioavailability in rat at 2 mg/kg, po and 1 mg/kg iv; format: ADME, organism-based; conditions: in vivo
Rattus norvegicus [8] = assay: Inhibition of MCH-stimulated water intake in rat at 1 mg/kg, po; format: functional, organism-based; set-up: dose 1 mg/kg
Rattus norvegicus [9] = assay: Anxiolytic activity in rat assessed as social interaction time at 0.3 mg/kg, po after 1 hr relative to control
[10] = Ratio of drug level in brain to plasma in rat at 10 mg/kg, po; format: ADME, organism-based; set-up: dose 10 mg/kg, route oral
Method in brief: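 Rats received a single oral dose in a study separate from the main PK study. Brain and plasma concentrations were measured 4 h after dosing (n = 2), and the ratio was taken as brain level over plasma level. The limit of quantitation was 2 ng/mL for plasma and 2 ng/g for brain.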

[11] = Drug level in brain at 10 mg/kg, po after 4 hrs; format: ADME, organism-based; set-up: dose 10 mg/kg, route oral; conditions: rat, read-out: Drug uptake
Method in brief: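 Separate rat experiment: single 10 mg/kg oral dose, brain and plasma exposures measured 4 h after dosing (n = 2); brain level expressed in ng/g, also as brain/plasma ratio.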

[12] = Plasma clearance in rat at 2 mg/kg, po and 1 mg/kg iv; format: ADME, organism-based
Rattus norvegicus [13] = assay: Inhibition of MCH-stimulated water intake in rat at 2.5 mg/kg, po; format: functional, organism-based; set-up: dose 2.5 mg/kg
[14] = Volume of distribution at steady state in rat; format: ADME, organism-based; conditions: in vivo, read-out: Vss

## CC(C)C(=O)Nc1cccc(C2CCN(Cc3cccc(Oc4cc(Cl)cc(Cl)c4)c3)CC2)c1
[1]
  Ki: 140 nM
[2]
  IC50: 1400 nM

## CC(C)C(=O)Nc1cccc(C2CCN(Cc3ccc(Oc4ccc(F)c(F)c4)cc3)CC2)c1
D(2) dopamine receptor
  Ki: 470 nM
[3]
  Ki: 200 nM

## O=C(Cc1ccccc1)Nc1cccc(C2CCN(CCCC(=O)c3ccc(Cl)cc3)CC2)c1
D(2) dopamine receptor
  Ki: 780 nM

## CC(C)C(=O)Nc1cccc(C2CCN(Cc3ccc(Oc4ccccc4)cc3)CC2)c1
D(2) dopamine receptor
  Ki: 120 nM
[1]
  Ki: 10 nM
[2]
  IC50: 320 nM

## CC(C)C(=O)Nc1cccc(C2CCN(CCCC(=O)c3ccc(Cl)cc3)CC2)c1
D(2) dopamine receptor
  Ki: 610 nM
[1]
  Ki: 5 nM
[2]
  IC50: 72 nM

## CC(=O)Nc1cccc(C2CCN(CCCC(=O)c3ccc(Oc4ccccc4)cc3)CC2)c1
[1]
  Ki: 490 nM
[2]
  IC50: > 10000 nM

## CC(=O)Nc1cccc(C2CCN(CCCC(=O)c3ccc(Cl)cc3)CC2)c1
D(2) dopamine receptor
  Ki: 1400 nM
[1]
  Ki: 70 nM
[2]
  IC50: 570 nM

## O=C(CCCN1CCC(O)(c2ccc(Cl)cc2)CC1)c1ccc(Cl)cc1 [CHLOROHALOPERIDOL]
D(2) dopamine receptor
  Ki: 190 nM
[1]
  Ki: 350 nM
[3]
  Ki: 150 nM

## Cc1ccc(C2CCN(Cc3ccc(Oc4ccc(F)c(F)c4)cc3)CC2)cc1NC(=O)C(C)C
D(2) dopamine receptor
  Ki: 400 nM
[1]
  Ki: 27 nM
[2]
  IC50: 360 nM
[3]
  Ki: 1010 nM

## CC(=O)Nc1cccc(C2CCN(CCCC(=O)c3ccccc3)CC2)c1
[1]
  Ki: 350 nM
[2]
  IC50: 2700 nM

## COc1ccc(Oc2ccc(CN3CCC(c4cccc(NC(=O)C(C)C)c4)CC3)cc2)cc1
D(2) dopamine receptor
  Ki: 1400 nM
[2]
  IC50: 720 nM

## Cc1ccc(NC(=O)C(C)C)cc1C1CCN(Cc2ccc(Oc3ccc(F)c(F)c3)cc2)CC1
[4]
  clearance: 55 mL/min/kg
D(2) dopamine receptor
  Ki: 7400 nM
[5]
  half-life: 5.2 h
Rattus norvegicus [6]
  Activity: Active
[7]
  bioavailability: 59%
Rattus norvegicus [8]
  Activity: Active
Rattus norvegicus [9]
  Time: 81 s
[10]
  Kp: 2.3
[2]
  IC50: 230 nM
[11]
  concentration at 4 h: 184 ng/g
[12]
  clearance: 70 mL/min/kg
Rattus norvegicus [13]
  Activity: Active
[14]
  Vd: 29 L/kg
[3]
  Ki: 180 nM

## CC(=O)Nc1cccc(C2CCN(CCCC(=O)c3ccc(C)c(C)c3)CC2)c1
[1]
  Ki: 100 nM
[2]
  IC50: 1300 nM

## CC(C)C(=O)Nc1cccc(C2CCN(Cc3ccc(Oc4ccc(Cl)cc4)cc3)CC2)c1
D(2) dopamine receptor
  Ki: 110 nM
[1]
  Ki: 5.3 nM
[2]
  IC50: 350 nM

## CC(C)C(=O)Nc1cccc(C2CCN(Cc3cccc(Oc4ccc(C(C)(C)C)cc4)c3)CC2)c1
[1]
  Ki: 540 nM

## CC(C)C(=O)Nc1cccc(C2CCN(Cc3cccc(Oc4cccc(C(F)(F)F)c4)c3)CC2)c1
[2]
  IC50: 5400 nM

## CC(C)C(=O)Nc1cccc(C2CCN(Cc3cccc(Oc4ccc(Cl)c(Cl)c4)c3)CC2)c1
[1]
  Ki: 18 nM
[2]
  IC50: 2600 nM

## O=C(CCCN1CCC(c2cccc(NC(=O)C3CCCCC3)c2)CC1)c1ccc(Cl)cc1
[1]
  Ki: 200 nM

## Cc1ccc(Oc2cccc(CN3CCC(c4cccc(NC(=O)C(C)C)c4)CC3)c2)cc1
D(2) dopamine receptor
  Ki: 1300 nM

## CC(C)C(=O)Nc1cccc(C2CCN(Cc3ccc(Oc4ccc(Cl)c(Cl)c4)cc3)CC2)c1
D(2) dopamine receptor
  Ki: 2900 nM
[1]
  Ki: 8.2 nM
[2]
  IC50: 710 nM
[3]
  Ki: 34000 nM

## CC(C)C(=O)Nc1cccc(C2CCN(Cc3cccc(Oc4ccc(Cl)cc4)c3)CC2)c1
[1]
  Ki: 23 nM
[2]
  IC50: 2000 nM

## CC(=O)Nc1cccc(C2CCN(CCCC(=O)c3ccc(C)cc3)CC2)c1
[2]
  IC50: 2400 nM

## COCC1=C(C(=O)OC)[C@H](c2ccc(F)c(F)c2)N(C(=O)NCCCN2CCC(c3cccc(NC(C)=O)c3)CC2)C(=O)N1 [SNAP-7941]
D(2) dopamine receptor
  Ki: 2800 nM
[3]
  Ki: 40 nM

## COc1ccc(Oc2cccc(CN3CCC(c4cccc(NC(=O)C(C)C)c4)CC3)c2)cc1
D(2) dopamine receptor
  Ki: 1000 nM
